Experimental data: ChEMBL document CHEMBL1926651, “Design, synthesis, antiviral and cytostatic evaluation of novel isoxazolidine nucleotide analogues with a 1,2,3-triazole linker” (Eur J Med Chem, 2012)
Calls of active or inactive are those of the source. No cut-off for these calls is given here.

What was measured:
[1] = Cytotoxicity against CRFK cells assessed as change in cell morphology up to 100 uM; assay type: cell-based, Felis catus; conditions: cat
In short: (§1)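 Uninfected host-cell cultures were examined under the microscope. MCC was taken as the lowest compound concentration producing a detectable alteration of normal cell morphology, assessed at concentrations up to 100 μM.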

MDCK = assay: Cytotoxicity against MDCK cells assessed as change in cell morphology up to 100 uM; assay type: cell-based, Canis lupus familiaris; conditions: dog; in short: as §1
[2] = tested on: Human immunodeficiency virus 2; assay: Antiviral activity against Human immunodeficiency virus 2 infected in human CEM cells assessed as inhibition of virus-induced giant cell formation after 4 days by microscopic analysis; assay type: functional, organism-based; conditions: CCRF-CEM
In short: (§2)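 CEM cells at about 3 × 10⁵ cells/cm³ were infected with 100 CCID50/mL of HIV-1(IIIB) or HIV-2(ROD), then seeded into wells holding test compound dilutions. After 4 days at 37 °C, virus-induced giant cell formation was scored microscopically.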

CCRF-CEM = assay: Cytotoxicity against human CEM cells 3 days by coulter counting; assay type: functional; conditions: 72 h
In short: (§3)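 Cells were suspended at 300,000–500,000 cells/mL and added 1:1 to compound dilutions. Incubation was at 37 °C, 2 days for L1210 and 3 days for CEM, HeLa and HEL. Cells were counted with a Coulter counter. CC50 is the concentration inhibiting cell proliferation by 50%.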

[3] = tested on: Vesicular stomatitis virus; assay: Antiviral activity against Vesicular stomatitis virus infected in human HEL cells assessed as inhibition of viral plaque formation at 250 uM; assay type: functional, organism-based
In short: (§4)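 Confluent host cell monolayers were inoculated with 100 CCID50 of virus in the presence of test compound at serial dilutions (250, 50, 10, … μM). Viral cytopathicity was scored once it reached completion in untreated virus-infected controls.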

Human respirovirus 3 = assay: Antiviral activity against Parainfluenza-3 virus infected in african green monkey Vero cells assessed as inhibition of viral plaque formation at 250 uM; assay type: functional, organism-based; in short: as §4
Vaccinia virus = assay: Antiviral activity against Vaccinia virus infected in human HEL cells assessed as inhibition of viral plaque formation at 250 uM; assay type: functional, organism-based; conditions: Orthopoxvirus vaccinia; in short: as §4
[4] = tested on: Human immunodeficiency virus 1; assay: Antiviral activity against Human immunodeficiency virus 1 infected in human CEM cells assessed as inhibition of virus-induced giant cell formation after 4 days by microscopic analysis; assay type: functional, organism-based; conditions: CCRF-CEM; in short: as §2
Human alphaherpesvirus 2 = assay: Antiviral activity against Herpes simplex virus 2 G infected in human HEL cells assessed as inhibition of viral plaque formation at 250 uM; assay type: functional, organism-based; conditions: strain G
Feline coronavirus = assay: Antiviral activity against Feline coronavirus infected in CrFK cells assessed as inhibition of viral plaque formation at 250 uM; assay type: functional, organism-based; in short: as §4
Human alphaherpesvirus 3 [5] = assay: Antiviral activity against thymidine kinase-deficient Varicella Zoster virus 07/1 infected in human HEL cells assessed as inhibition of viral plaque formation at 250 uM; assay type: functional, organism-based
HeLa [6] = assay: Cytotoxicity against human HeLa cells assessed as change in cell morphology up to 100 uM; assay type: cell-based; in short: as §1
Human alphaherpesvirus 1 [7] = assay: Antiviral activity against thymidine kinase-deficient acv-resistant Herpes simplex virus 1 KOS infected in human HEL cells assessed as inhibition of viral plaque formation at 250 uM; assay type: functional, organism-based
[8] = tested on: Mammalian orthoreovirus 1; assay: Antiviral activity against Reovirus-1 infected in african green monkey Vero cells assessed as inhibition of viral plaque formation at 250 uM; assay type: functional, organism-based; in short: as §4
[9] = tested on: Respiratory syncytial virus; assay: Antiviral activity against Respiratory syncytial virus infected in human HeLa cells assessed as inhibition of viral plaque formation at 250 uM; assay type: functional, organism-based; in short: as §4
Coxsackievirus B4 [10] = assay: Antiviral activity against Coxsackievirus B4 infected in human HeLa cells assessed as inhibition of viral plaque formation at 250 uM; assay type: functional, organism-based; in short: as §4
HEL [11] = assay: Cytotoxicity against human HEL cells assessed as change in cell morphology up to 100 uM; assay type: cell-based; in short: as §1
Human betaherpesvirus 5 [12] = assay: Antiviral activity against Human cytomegalovirus Davis infected in human HEL cells assessed as inhibition of viral plaque formation at 250 uM; assay type: functional, organism-based
Vero = assay: Cytotoxicity against african green monkey Vero cells assessed as change in cell morphology up to 100 uM; assay type: cell-based; conditions: chlorocebus sabaeus; in short: as §1
L1210 = assay: Cytotoxicity against mouse L1210 cells 2 days by coulter counting; assay type: functional; conditions: L1210, 48 h; in short: as §3
HeLa [13] = assay: Cytotoxicity against human HeLa cells 3 days by coulter counting; assay type: functional; conditions: 72 h; in short: as §3
Human alphaherpesvirus 3 [14] = assay: Antiviral activity against thymidine kinase-positive Varicella Zoster virus Oka infected in human HEL cells assessed as inhibition of viral plaque formation at 250 uM; assay type: functional, cell-based; conditions: strain Oka vaccine
[15] = tested on: Vesicular stomatitis virus; assay: Antiviral activity against Vesicular stomatitis virus infected in human Hela cells assessed as inhibition of viral plaque formation at 250 uM; assay type: functional, organism-based
Felid alphaherpesvirus 1 = assay: Antiviral activity against Felid herpesvirus 1 infected in CrFK cells assessed as inhibition of viral plaque formation at 250 uM; assay type: functional, organism-based; in short: as §4
Coxsackievirus B4 [16] = assay: Antiviral activity against Coxsackievirus B4 infected in african green monkey Vero cells assessed as inhibition of viral plaque formation at 250 uM; assay type: functional, organism-based; in short: as §4
Punta Toro virus = assay: Antiviral activity against Punta Toro virus infected in african green monkey Vero cells assessed as inhibition of viral plaque formation at 250 uM; assay type: functional, organism-based
Sindbis virus = assay: Antiviral activity against Sindbis virus infected in african green monkey Vero cells assessed as inhibition of viral plaque formation at 250 uM; assay type: functional, organism-based; in short: as §4
Human betaherpesvirus 5 [17] = assay: Antiviral activity against Human cytomegalovirus AD169 infected in human HEL cells assessed as inhibition of viral plaque formation at 250 uM; assay type: functional, organism-based
HEL [18] = assay: Cytotoxicity against human HEL cells 3 days by coulter counting; assay type: functional; conditions: 72 h; in short: as §3
Human alphaherpesvirus 1 [19] = assay: Antiviral activity against Herpes simplex virus 1 KOS infected in human HEL cells assessed as inhibition of viral plaque formation at 250 uM; assay type: functional, organism-based; in short: as §4

| SMILES | Activity [1] | Activity (MDCK) | Activity [2] | CC50 (CCRF-CEM) [µM] | Activity [3] | Activity (Human respirovirus 3) | Activity (Vaccinia virus) | Activity [4] | Activity (Human alphaherpesvirus 2) | Activity (Feline coronavirus) | Activity (Human alphaherpesvirus 3 [5]) | Activity (HeLa [6]) | Activity (Human alphaherpesvirus 1 [7]) | Activity [8] | Activity [9] | Activity (Coxsackievirus B4 [10]) | Activity (HEL [11]) | Activity (Human betaherpesvirus 5 [12]) | Activity (Vero) | CC50 (L1210) [µM] | other results |
| --- | --- | --- | --- | --- | --- | --- | --- | --- | --- | --- | --- | --- | --- | --- | --- | --- | --- | --- | --- | --- | --- |
| CCOP(=O)(OCC)[C@@H]1C[C@@H](n2cc(-c3cccc(F)c3)nn2)ON1C (racemic) | Non-toxic | Non-toxic | inactive | > 250 | inactive | inactive | inactive | inactive | inactive | inactive | inactive | Non-toxic | inactive | inactive | inactive | inactive | Non-toxic | inactive | Non-toxic | ≥ 250 | CC50 (HeLa [13]): ≥ 250 µM; Activity (Human alphaherpesvirus 3 [14]): inactive; Activity [15]: inactive; Activity (Felid alphaherpesvirus 1): inactive; Activity (Coxsackievirus B4 [16]): inactive; Activity (Punta Toro virus): inactive; Activity (Sindbis virus): inactive; Activity (Human betaherpesvirus 5 [17]): inactive; CC50 (HEL [18]): 40 µM; Activity (Human alphaherpesvirus 1 [19]): inactive |
| CCOP(=O)(OCC)[C@@H]1C[C@@H](n2cc(-c3ccc(F)cc3F)nn2)ON1C (racemic) | Non-toxic | Non-toxic | inactive | ≥ 250 | inactive | inactive | inactive | inactive | inactive | inactive | inactive | Non-toxic | inactive | inactive | inactive | inactive | Non-toxic | inactive | Non-toxic | 131 | CC50 (HeLa [13]): 162 µM; Activity (Human alphaherpesvirus 3 [14]): inactive; Activity [15]: inactive; Activity (Felid alphaherpesvirus 1): inactive; Activity (Coxsackievirus B4 [16]): inactive; Activity (Punta Toro virus): inactive; Activity (Sindbis virus): inactive; Activity (Human betaherpesvirus 5 [17]): inactive; CC50 (HEL [18]): 59 µM; Activity (Human alphaherpesvirus 1 [19]): inactive |
| CCOP(=O)(OCC)[C@@H]1C[C@@H](n2cc(-c3ccccn3)nn2)ON1C (racemic) | Non-toxic | Non-toxic | inactive | > 250 | inactive | inactive | inactive | inactive | inactive | inactive | inactive | Non-toxic | inactive | inactive | inactive | inactive | Non-toxic | inactive | Non-toxic | ≥ 250 | CC50 (HeLa [13]): > 250 µM; Activity (Human alphaherpesvirus 3 [14]): inactive; Activity [15]: inactive; Activity (Felid alphaherpesvirus 1): inactive; Activity (Coxsackievirus B4 [16]): inactive; Activity (Punta Toro virus): inactive; Activity (Sindbis virus): inactive; Activity (Human betaherpesvirus 5 [17]): inactive; CC50 (HEL [18]): 62 µM; Activity (Human alphaherpesvirus 1 [19]): inactive |
